Test results: ChEMBL document CHEMBL1255475, “Mutant prevention concentrations of four carbapenems against gram-negative rods” (2010)
Values after ≈ are worked out from the molar mass of the structure shown.

What was measured:
Format in all cases: functional
Escherichia coli [1] = assay: Antibacterial activity against beta-lactamase-positive ESBL-negative Escherichia coli E484 assessed as mutant prevention concentration after overnight incubation
In short: (§1)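 Overnight growth on blood trypticase soy agar (35°C, air) was resuspended in 0.9% saline and counted on drug-free Mueller-Hinton agar. […] Colonies were retested by agar dilution to confirm mutants. MPC was the lowest concentration preventing resistant-mutant growth.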

Escherichia coli [2] = assay: Antibacterial activity against beta-lactamase-negative Escherichia coli E424 assessed as mutant prevention concentration after overnight incubation
Pseudomonas aeruginosa [3] = assay: Antibacterial activity against Pseudomonas aeruginosa P323 assessed as mutant prevention concentration after overnight incubation
Escherichia coli [4] = assay: Antibacterial activity against beta-lactamase-positive ESBL-positive Escherichia coli E459 assessed as mutant prevention concentration after overnight incubation; in short: as §1
Acinetobacter baumannii [5] = assay: Antibacterial activity against Acinetobacter baumannii A851 assessed as mutant prevention concentration after overnight incubation
Klebsiella pneumoniae [6] = assay: Antibacterial activity against beta-lactamase-negative Klebsiella pneumoniae E359 assessed as mutant prevention concentration after overnight incubation
Escherichia coli [7] = assay: Antibacterial activity against beta-lactamase-negative Escherichia coli E350 assessed as mutant prevention concentration after overnight incubation
Pseudomonas aeruginosa [8] = assay: Antibacterial activity against Pseudomonas aeruginosa P335 assessed as mutant prevention concentration after overnight incubation
Acinetobacter baumannii [9] = assay: Antibacterial activity against Acinetobacter baumannii A929 assessed as mutant prevention concentration after overnight incubation
Escherichia coli [10] = assay: Antibacterial activity against beta-lactamase-negative Escherichia coli E348 assessed as mutant prevention concentration after overnight incubation
Pseudomonas aeruginosa [11] = assay: Antibacterial activity against Pseudomonas aeruginosa P349 assessed as mutant prevention concentration after overnight incubation
Escherichia coli [12] = assay: Antibacterial activity against beta-lactamase-positive ESBL-positive Escherichia coli E451 assessed as mutant prevention concentration after overnight incubation; in short: as §1
Escherichia coli [13] = assay: Antibacterial activity against beta-lactamase-positive ESBL-positive Escherichia coli E460 assessed as mutant prevention concentration after overnight incubation; in short: as §1
Pseudomonas aeruginosa [14] = assay: Antibacterial activity against Pseudomonas aeruginosa P337 assessed as mutant prevention concentration after overnight incubation
Klebsiella pneumoniae [15] = assay: Antibacterial activity against beta-lactamase-negative Klebsiella pneumoniae E420 assessed as mutant prevention concentration after overnight incubation; in short: as §1
Klebsiella pneumoniae [16] = assay: Antibacterial activity against beta-lactamase-positive ESBL-negative Klebsiella pneumoniae E477 assessed as mutant prevention concentration after overnight incubation; in short: as §1
Acinetobacter baumannii [17] = assay: Antibacterial activity against Acinetobacter baumannii A849 assessed as mutant prevention concentration after overnight incubation
Escherichia coli [18] = assay: Antibacterial activity against beta-lactamase-positive ESBL-positive Escherichia coli E465 assessed as mutant prevention concentration after overnight incubation; in short: as §1
Escherichia coli [19] = assay: Antibacterial activity against beta-lactamase-positive ESBL-positive Escherichia coli E452 assessed as mutant prevention concentration after overnight incubation; in short: as §1
Pseudomonas aeruginosa [20] = assay: Antibacterial activity against Pseudomonas aeruginosa P326 assessed as mutant prevention concentration after overnight incubation
Pseudomonas aeruginosa [21] = assay: Antibacterial activity against Pseudomonas aeruginosa P365 assessed as mutant prevention concentration after overnight incubation
Acinetobacter baumannii [22] = assay: Antibacterial activity against Acinetobacter baumannii A896 assessed as mutant prevention concentration after overnight incubation
Klebsiella pneumoniae [23] = assay: Antibacterial activity against beta-lactamase-positive ESBL-negative Klebsiella pneumoniae E509 assessed as mutant prevention concentration after overnight incubation; in short: as §1
Klebsiella pneumoniae [24] = assay: Antibacterial activity against beta-lactamase-positive ESBL-positive Klebsiella pneumoniae E453 assessed as mutant prevention concentration after overnight incubation; in short: as §1
Klebsiella pneumoniae [25] = assay: Antibacterial activity against beta-lactamase-positive ESBL-positive Klebsiella pneumoniae E476 assessed as mutant prevention concentration after overnight incubation; in short: as §1
Klebsiella pneumoniae [26] = assay: Antibacterial activity against beta-lactamase-negative Klebsiella pneumoniae E362 assessed as mutant prevention concentration after overnight incubation
Pseudomonas aeruginosa [27] = assay: Antibacterial activity against Pseudomonas aeruginosa P334 assessed as mutant prevention concentration after overnight incubation
Escherichia coli [28] = assay: Antibacterial activity against beta-lactamase-negative Escherichia coli E409 […] by agar dilution method
Klebsiella pneumoniae [29] = assay: Antibacterial activity against beta-lactamase-positive ESBL-negative Klebsiella pneumoniae E511 incubated up to 7 days by agar dilution method; conditions: E511, 168 h
Klebsiella pneumoniae [30] = assay: Antibacterial activity against beta-lactamase-positive ESBL-positive Klebsiella pneumoniae E453 incubated up to 7 days by agar dilution method; conditions: E453, 168 h
In short: (§2)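 MIC by CLSI agar dilution, with quality-control strains in each run. Beta-lactamase status was set by 30 μg cefazolin Kirby-Bauer disk diffusion. ESBL status was set by cefotaxime and ceftazidime disks (30 μg) with and without clavulanic acid (10 μg).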

Klebsiella pneumoniae [31] = assay: Antibacterial activity against beta-lactamase-positive ESBL-positive Klebsiella pneumoniae E457 incubated up to 7 days by agar dilution method; conditions: E457, 168 h; in short: as §2
Klebsiella pneumoniae [32] = assay: Antibacterial activity against beta-lactamase-positive ESBL-negative Klebsiella pneumoniae E474 incubated up to 7 days by agar dilution method; conditions: E474, 168 h
Klebsiella pneumoniae [33] = assay: Antibacterial activity against beta-lactamase-negative Klebsiella pneumoniae E420 incubated up to 7 days by agar dilution method; conditions: E420, 168 h; in short: as §2
Klebsiella pneumoniae [34] = assay: Antibacterial activity against beta-lactamase-negative Klebsiella pneumoniae E362 incubated up to 7 days by agar dilution method; conditions: E362, 168 h
Klebsiella pneumoniae [35] = assay: Antibacterial activity against beta-lactamase-negative Klebsiella pneumoniae E359 incubated up to 7 days by agar dilution method; conditions: E359, 168 h
Klebsiella pneumoniae [36] = assay: Antibacterial activity against beta-lactamase-negative Klebsiella pneumoniae E357 incubated up to 7 days by agar dilution method; conditions: E357, 168 h
Escherichia coli [37] = assay: Antibacterial activity against beta-lactamase-positive ESBL-positive Escherichia coli E460 incubated up to 7 days by agar dilution method; conditions: E460, 168 h; in short: as §2
Escherichia coli [38] = assay: Antibacterial activity against beta-lactamase-negative Escherichia coli E345 incubated up to 7 days by agar dilution method; conditions: E345, 168 h
Klebsiella pneumoniae [39] = assay: Antibacterial activity against beta-lactamase-positive ESBL-negative Klebsiella pneumoniae E473 incubated up to 7 days by agar dilution method; conditions: E473, 168 h
Klebsiella pneumoniae [40] = assay: Antibacterial activity against beta-lactamase-positive ESBL-negative Klebsiella pneumoniae E481 incubated up to 7 days by agar dilution method; conditions: E481, 168 h
Klebsiella pneumoniae [41] = assay: Antibacterial activity against beta-lactamase-negative Klebsiella pneumoniae E361 incubated up to 7 days by agar dilution method; conditions: E361, 168 h
Klebsiella pneumoniae [42] = assay: Antibacterial activity against beta-lactamase-negative Klebsiella pneumoniae E417 incubated up to 7 days by agar dilution method; conditions: E417, 168 h; in short: as §2
Klebsiella pneumoniae [43] = assay: Antibacterial activity against beta-lactamase-positive ESBL-negative Klebsiella pneumoniae E507 incubated up to 7 days by agar dilution method; conditions: E507, 168 h
In short: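 MPC determination: overnight cultures on blood trypticase soy agar at 35°C in air were resuspended in 0.9% saline, and CFU were counted on drug-free Mueller-Hinton agar. […] Growth was retested by agar dilution to confirm mutants. MPC was the lowest concentration preventing resistant-mutant growth.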

Escherichia coli [44] = assay: Antibacterial activity against beta-lactamase-positive ESBL-positive Escherichia coli E458 incubated up to 7 days by agar dilution method; conditions: E458, 168 h; in short: as §2

`C[C@@H](O)[C@H]1C(=O)N2C(C(=O)O)=C(SCCNC=N)C[C@H]12` [IMIPENEM ANHYDROUS] was tested, and the MPC (Escherichia coli [1]) was greater than 16 µg/mL, the MPC (Escherichia coli [2]) was 0.5 µg/mL and the MPC (Pseudomonas aeruginosa [3]) was 64 µg/mL. For the same compound, the MPC (Escherichia coli [4]) was 0.5 µg/mL, the MPC (Acinetobacter baumannii [5]) was 8 µg/mL and the MPC (Klebsiella pneumoniae [6]) was 1 µg/mL. It also gave an MPC (Escherichia coli [7]) of 2 µg/mL, an MPC (Pseudomonas aeruginosa [8]) of 32 µg/mL and an MPC (Acinetobacter baumannii [9]) of 1 µg/mL. The MPC (Escherichia coli [10]) was 0.5 µg/mL, the MPC (Pseudomonas aeruginosa [11]) was 32 µg/mL and the MPC (Escherichia coli [12]) was 0.5 µg/mL. It also gave an MPC (Escherichia coli [13]) of 0.5 µg/mL, an MPC (Pseudomonas aeruginosa [14]) of 16 µg/mL and an MPC (Klebsiella pneumoniae [15]) of 0.25 µg/mL. It also gave an MPC (Klebsiella pneumoniae [16]) of 32 µg/mL, an MPC (Acinetobacter baumannii [17]) of 64 µg/mL and an MPC (Escherichia coli [18]) of 0.5 µg/mL. It also gave an MPC (Escherichia coli [19]) of 0.5 µg/mL, an MPC (Pseudomonas aeruginosa [20]) of 32 µg/mL and an MPC (Pseudomonas aeruginosa [21]) of 16 µg/mL. The MPC (Acinetobacter baumannii [22]) was 1 µg/mL, the MPC (Klebsiella pneumoniae [23]) was greater than 32 µg/mL and the MPC (Klebsiella pneumoniae [24]) was 0.5 µg/mL. For the same compound, the MPC (Klebsiella pneumoniae [25]) was greater than 16 µg/mL, the MPC (Klebsiella pneumoniae [26]) was 1 µg/mL and the MPC (Pseudomonas aeruginosa [27]) was 16 µg/mL.
Work on `C[C@@H](O)[C@H]1C(=O)N2C(C(=O)O)=C(S[C@@H]3CN[C@H](C(=O)N(C)C)C3)[C@H](C)[C@H]12` [MEROPENEM] yielded an MIC (Escherichia coli [28]) of 0.03 µg/mL (≈ 0.0782 µM), an MIC (Klebsiella pneumoniae [29]) of 4 µg/mL (≈ 10.4 µM) and an MIC (Klebsiella pneumoniae [30]) of 0.06 µg/mL (≈ 0.156 µM). For the same compound, the MPC (Escherichia coli [1]) was 16 µg/mL, the MIC (Klebsiella pneumoniae [31]) was 0.06 µg/mL (≈ 0.156 µM) and the MPC (Escherichia coli [2]) was 0.06 µg/mL. For the same compound, the MPC (Pseudomonas aeruginosa [3]) was 4 µg/mL, the MPC (Escherichia coli [4]) was 0.125 µg/mL and the MPC (Acinetobacter baumannii [5]) was 32 µg/mL. For the same compound, the MPC (Klebsiella pneumoniae [6]) was 0.125 µg/mL, the MIC (Klebsiella pneumoniae [32]) was 4 µg/mL (≈ 10.4 µM) and the MPC (Escherichia coli [7]) was 0.06 µg/mL. The MIC (Klebsiella pneumoniae [33]) was 0.03 µg/mL (≈ 0.0782 µM), the MIC (Klebsiella pneumoniae [34]) was 0.06 µg/mL (≈ 0.156 µM) and the MPC (Pseudomonas aeruginosa [8]) was 32 µg/mL. For the same compound, the MIC (Klebsiella pneumoniae [35]) was 0.06 µg/mL (≈ 0.156 µM), the MPC (Acinetobacter baumannii [9]) was 4 µg/mL and the MPC (Escherichia coli [10]) was 0.06 µg/mL. For the same compound, the MIC (Klebsiella pneumoniae [36]) was 0.03 µg/mL (≈ 0.0782 µM), the MIC (Escherichia coli [37]) was 0.03 µg/mL (≈ 0.0782 µM) and the MPC (Pseudomonas aeruginosa [11]) was 16 µg/mL. It also gave an MPC (Escherichia coli [12]) of 0.06 µg/mL, an MPC (Escherichia coli [13]) of 0.06 µg/mL and an MPC (Pseudomonas aeruginosa [14]) of 8 µg/mL. For the same compound, the MIC (Escherichia coli [38]) was 0.03 µg/mL (≈ 0.0782 µM), the MPC (Klebsiella pneumoniae [15]) was 0.06 µg/mL and the MPC (Klebsiella pneumoniae [16]) was 8 µg/mL. It also gave an MIC (Klebsiella pneumoniae [39]) of 2 µg/mL (≈ 5.22 µM), an MPC (Acinetobacter baumannii [17]) of 32 µg/mL and an MIC (Klebsiella pneumoniae [40]) of 1 µg/mL (≈ 2.61 µM). It also gave an MPC (Escherichia coli [18]) greater than 1 µg/mL, an MPC (Escherichia coli [19]) of 0.06 µg/mL and an MPC (Pseudomonas aeruginosa [20]) of 64 µg/mL. The MIC (Klebsiella pneumoniae [41]) was 0.06 µg/mL (≈ 0.156 µM), the MPC (Pseudomonas aeruginosa [21]) was 8 µg/mL and the MPC (Acinetobacter baumannii [22]) was 4 µg/mL. The MPC (Klebsiella pneumoniae [23]) was greater than 64 µg/mL, the MPC (Klebsiella pneumoniae [24]) was 0.5 µg/mL and the MPC (Klebsiella pneumoniae [25]) was greater than 64 µg/mL. It also gave an MPC (Klebsiella pneumoniae [26]) of 0.125 µg/mL, an MIC (Klebsiella pneumoniae [42]) of 0.06 µg/mL (≈ 0.156 µM) and an MIC (Klebsiella pneumoniae [43]) of 4 µg/mL (≈ 10.4 µM). It also gave an MPC (Pseudomonas aeruginosa [27]) greater than 4 µg/mL and an MIC (Escherichia coli [44]) of 0.03 µg/mL (≈ 0.0782 µM).
